The values below come from ChEMBL document CHEMBL1142504, “Influence of 6- or 8-substitution on the antiviral activity of 3-arylalkylthiomethylimidazo[1,2-a]pyridine against human cytomegalovirus (CMV) and varicella-zoster virus (VZV): part II” (Bioorg Med Chem, 2008).

The subject of series [1] is Human alphaherpesvirus 3. As to the kind of experiment: Antiviral activity against thymidine kinase expressing Varicella-Zoster virus Oka in HEL cells assessed as inhibition of viral cytopathicity. As to conditions: Human alphaherpesvirus 3, Oka. Type of series: functional, organism-based. In a few lines: (§1)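 VZV input was 20 PFU per HEL cell culture. Cultures were incubated with test compound for 5 days at 37 °C under 5% CO2, then fixed and stained. Viral plaque formation was counted against the untreated control to give the EC50.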
A general note: Cytopathic effects are the visible damage that an infection or toxin causes in cultured cells.

In series [2] the test system is Human betaherpesvirus 5. As to the kind of experiment: Antiviral activity against human cytomegalovirus Davis in HEL cells assessed as inhibition of viral cytopathicity. Type of series: functional, organism-based. As to conditions: Human betaherpesvirus 5, Davis. The procedure, abridged:
(§2)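 Confluent HEL cell cultures were inoculated with 100 PFU of HCMV. After 2 h adsorption, residual virus was removed and cells were incubated with varying concentrations of test compound. Viral cytopathicity was scored when it reached completion in the untreated virus-infected controls, and the EC50 was taken from this read-out.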

Series [3] relates to Human betaherpesvirus 5. The experiment in a line: Antiviral activity against human cytomegalovirus AD169 in HEL cells assessed as inhibition of viral cytopathicity. The following applies: Human betaherpesvirus 5, AD169, HEL. The series is classed as functional, organism-based. In a few lines: as §2
In series [4] the test system is Human alphaherpesvirus 3. The experiment in a line: Antiviral activity against thymidine kinase deficient Varicella-Zoster virus 07/1 in HEL cells assessed as inhibition of viral cytopathicity. The series is classed as functional, organism-based. As to conditions: Human alphaherpesvirus 3, HEL. In a few lines:
as §1

A short description of series [5]: Cytotoxicity against HEL cells assessed as reduction of growth after 3 days. The series is classed as cell-based. As to conditions: human. In a few lines: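 HEL cell suspensions were added to wells holding varying concentrations of test compound. Plates were incubated 3 days at 37 °C in a humidified CO2 incubator, and viable cells were counted with a Coulter Counter. CC50 is the concentration that reduced viable cell number by 50%.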

Series [6] is described as follows: Cytotoxicity against HEL cells assessed as morphological alteration after 3 days. Type of series: cell-based. The following applies: human. The procedure, abridged: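 HEL cell cultures were examined by microscope. Cytotoxicity was recorded as the minimum cytotoxic concentration (MCC), meaning the lowest compound concentration that caused a detectable alteration of cell morphology.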

Values after ≈ are worked out from the molar mass of the structure shown.

Consider `Cc1cc(-n2ccc3ccccc32)c2ncc(CSCCc3ccccc3)n2c1`, for which the EC50 in the series on Human alphaherpesvirus 3 [1] is greater than 20 µg/mL; with Human betaherpesvirus 5 [2] it was 10.5 µg/mL (≈ 26.4 µM); with Human betaherpesvirus 5 [3] it was 20 µg/mL (≈ 50.3 µM); in the series with Human alphaherpesvirus 3 [4] it was greater than 20 µg/mL. Further, the CC50 at 72 h in series [5] was greater than 100 µg/mL. For the same compound, in series [6], the MCC at 72 h amounted to 100 µg/mL.
Take `Cc1cc(N2CCCC2)c2ncc(CSCCc3ccccc3)n2c1`: the EC50 with Human alphaherpesvirus 3 [1] was 35.7 µg/mL (≈ 102 µM); in the series on Human betaherpesvirus 5 [2], 20 µg/mL (≈ 56.9 µM); in the series on Human betaherpesvirus 5 [3], greater than 20 µg/mL; in the series on Human alphaherpesvirus 3 [4], greater than 20 µg/mL. In addition, the CC50 at 72 h in series [5] is greater than 100 µg/mL. The MCC at 72 h in series [6] was greater than 100 µg/mL.
With `Cc1cc(N2CCCC2=O)cn2c(CSCCc3ccccc3)cnc12`, the EC50 is greater than 100 µg/mL in the series with Human alphaherpesvirus 3 [1], greater than 20 µg/mL in the series on Human betaherpesvirus 5 [2], greater than 20 µg/mL with Human betaherpesvirus 5 [3] and greater than 20 µg/mL in the series on Human alphaherpesvirus 3 [4]. Besides, the CC50 at 72 h in series [5] amounted to 89 µg/mL (≈ 244 µM). Moreover, the MCC at 72 h in series [6] was greater than 100 µg/mL.
On to `Cc1cc(-c2ccoc2)c2ncc(CSCCc3ccccc3)n2c1`, for which the EC50 was 20 µg/mL (≈ 57.4 µM) in the series on Human alphaherpesvirus 3 [1], 1.3 µg/mL (≈ 3.73 µM) in the series on Human betaherpesvirus 5 [2], 1.8 µg/mL (≈ 5.17 µM) with Human betaherpesvirus 5 [3] and greater than 20 µg/mL in the series with Human alphaherpesvirus 3 [4]. Also, the CC50 at 72 h in series [5] came out at 64 µg/mL (≈ 184 µM). Moreover, the MCC at 72 h in series [6] worked out at 100 µg/mL.
For the compound `Cc1cc(N2CCCC2)cn2c(CSCCc3ccccc3)cnc12`, the EC50 was greater than 4 µg/mL with Human alphaherpesvirus 3 [1], 2 µg/mL (≈ 5.69 µM) in the series with Human betaherpesvirus 5 [2], 4 µg/mL (≈ 11.4 µM) in the series on Human betaherpesvirus 5 [3] and greater than 4 µg/mL in the series with Human alphaherpesvirus 3 [4]. In series [5], the CC50 at 72 h was determined as 12 µg/mL (≈ 34.1 µM). Moreover, in series [6], the MCC at 72 h was 20 µg/mL.

A word on the EC50: it is the concentration giving half of the maximal effect. The term CC50 denotes the concentration giving 50% cytotoxicity.
